# A selection: hits, their analogues and other compounds. The true share with any hit is near 1.5%.
# Dynein cargo inh: inhibitors of GR-EGFP nuclear translocation, primary screen, dynein cargo transport inhibitor project, imaging, high-content, 3617.4 mouse cells. test concentration mostly 20 µM; stimulated with dexamethasone, 1 µM; hits give low values. z-score, hits read low. hit rate 0.47% among 220,000. AID 1381, 2008;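 active = plate z-score of nuclear minus cytoplasmic receptor signal below a set negative limit, without overly bright fluorescence or cell loss, cut at about -3.5 in these data, passing the limit was not always enough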;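 also: z-score of nuclear minus cytoplasmic ring GR-EGFP intensity difference per well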
#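 Schedule: 48 h induction, then 1 h compound, then 30 min agonist, 37 °C. Buffer or medium: tetracycline-free induction medium containing charcoal-stripped FBS. Reagent: 1.0 µM final dexamethasone stimulus. Evaluation: nuclear versus cytoplasmic GR-EGFP signal, averaged per well. Signal: high-content fluorescence imaging after fixation.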
# MT stabilizer: microtubule stabilizers in HeLa cells, primary screen, imaging, high-content imaging; HeLa tubulin immunostaining HCS, 24 h; share of cells brighter than vehicle mean+2SD; % tubulin-high responders, % at 10 µM; hit rate 0.83% among 200,000;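 active = plate Z-score above 3 for both tubulin-high and condensed-nucleus cell shares, with cell loss under 80%, at 10 µM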;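 also: anti alpha tubulin signal scored within the nucleus-defined area of each cell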
# Rad51 HR inh: human RAD51 strand exchange inhibitors, primary screen, biochemical, fluorescence | hRad51 DNA strand exchange, fluorescence dequenching | inhibition, % at 10 µM | hit rate 0.085% among 200,000 | AID 1385, 2008;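 active = inhibition above 40% at the single screening dose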;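 also: 0% = DMSO control wells and 100% = blanks with heterologous ssDNA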
# Target sequence (Q06609 whole entry, looked up): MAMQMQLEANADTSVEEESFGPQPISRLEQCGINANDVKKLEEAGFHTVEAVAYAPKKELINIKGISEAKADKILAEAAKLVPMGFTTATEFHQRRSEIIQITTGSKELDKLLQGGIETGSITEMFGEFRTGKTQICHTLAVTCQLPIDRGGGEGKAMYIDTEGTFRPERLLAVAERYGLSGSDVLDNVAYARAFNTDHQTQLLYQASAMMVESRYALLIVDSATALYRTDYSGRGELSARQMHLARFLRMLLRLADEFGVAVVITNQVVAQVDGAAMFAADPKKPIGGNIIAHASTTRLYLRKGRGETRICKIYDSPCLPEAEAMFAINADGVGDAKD
#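 Material: hRad51 filaments on single-stranded DNA; Reagent: Donor/quencher-labelled 47-bp dsDNA substrate; Compound: 10 µM final, single point; Schedule: 37 °C 15-min filament assembly, 30-min compound preincubation, 15-min exchange; Technique: FRET fluorescence, excitation 485 nm, emission 520 nm; Benchmarks: control wells and blank wells on each plate.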
# bCat nuc transl: modulators of beta-catenin nuclear translocation, primary screen, imaging, HeLa cells, immunofluorescence, high-content; AID 1665, 2009; hit rate 0.3% among 190,000; nuclear translocation activity, % at 5 µM;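 active = nuclear translocation activity above 50% at 5 µM, with a well cell count of 50 or more; inconclusive = wells under 50 cells across six images, flagged as toxic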;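 also: per-cell ratio of nuclear to cytoplasmic median beta-catenin stain intensity; plate controls were DMSO negative control for no effect and GSK-3 inhibitor IX positive control for full effect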
#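 System: HeLa cells, endogenous beta-catenin; compound dosing: 5 µM primary single dose, 0.1% DMSO, 0.02–20 µM confirmation series; incubation: 24 h compound exposure at 37°C, 5% CO2; signal: beta-catenin immunofluorescence imaging with DAPI; evaluation: % activation, nuclear-to-cytoplasmic median beta-catenin signal ratio per cell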
# TbHK1 inh: Trypanosoma brucei hexokinase 1 inhibitors, primary screen, biochemical, G6PDH-coupled NADH absorbance, MLSCN library. hexokinase 1 [Trypanosoma brucei]. recombinant TbHK1, G6PDH-coupled NADH A340. inhibition, % at 10 µM. hit rate 0.11% among 220,000;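 active = inhibition of 50% or more in the single-dose primary screen; inactive = inhibition below 50%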
# Dynein inh conf: dynein cargo transport inhibitors, GR-EGFP translocation, confirmation, imaging, high-content imaging, GR-EGFP cells; shares compounds with Dynein cargo inh; 3617.4 GR-EGFP nuclear translocation imaging, dexamethasone-induced; calls only at 20 µM; hit rate 69% among 1,000;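 active = inhibition of receptor movement into the nucleus at or above a set limit in both runs, with normal cell brightness and cell count; inconclusive = limit reached in only one run, brightness and count normal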;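 also: dexamethasone at 1 µM final in well for 30 min; nuclear minus cytoplasmic GR-EGFP mean intensity difference in channel 2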
# Starred values were filed as active, the others as inactive; i = inactive; ? = inconclusive; . = not tested or not shown; + = active, no number.
SMILES,Dynein cargo inh,MT stabilizer,Rad51 HR inh,bCat nuc transl,TbHK1 inh,Dynein inh conf
CCCCC/C=C\C/C=C\C/C=C\C/C=C\CCCC(=O)Nc1ccc(O)cc1,.,.,-2,-2,.,.
Cc1cccc(N2C(=O)NC(=O)/C(=C\C=C\c3ccco3)C2=O)c1,-5*,.,-1,1,-7,+
COc1ccc(Oc2cc(NC(=O)c3nn(C)cc3[N+](=O)[O-])cc([N+](=O)[O-])c2)cc1,-4*,60,0,.,-10,+
Cc1cc(N2CCOCC2)ccc1/C=C1\C(=O)NC(=O)N(c2ccccc2)C1=O,-0.57,2,7,0,-28,.
C=C1C(=O)O[C@H]2C[C@@H](C)[C@@H]3C=CC(=O)[C@@]3(C)C[C@H]12,-3.8*,.,.,0,-6,+
CCN(CC)c1ccc(C=C2C(=O)NC(=S)NC2=O)cc1,-5.1*,.,-3,1,-39,?
C=CCN1C(=O)NC(=O)/C(=C/C=C/c2ccccc2)C1=O,-4.9*,2,-24,2,5,+
C/C(=C\c1ccc(N(C)C)cc1)[N+](=O)[O-],-4.5*,3,.,0,0,+
Cc1cc(N2CCCC2)ccc1C=C(C#N)C#N,2.3,5,-99,2,10,.
O=C1NC(=O)N(c2ccccc2)C(=O)/C1=C/C=C/c1ccco1,-2.2,.,-25,-1,1,.
O=C1NC(=O)N(CCc2ccc(F)cc2)C(=O)/C1=C\C=C\c1ccccc1,-4.1*,12,6,-1,-13,+
CN1C(=O)/C(=C/C=C/c2ccco2)C(=O)NC1=S,-0.76,.,-110,0,0,.
CC(C)(C)N1Cc2ccccc2C1=N,-0.61,4,-2,0,2,.
O=C1NC(=O)N(Cc2ccco2)C(=O)/C1=C/C=C/c1ccco1,-3.8*,.,-27,1,-1,?
CCOP(=O)(OCC)C(NC(=O)c1ccc(Cl)cc1)=C(Cl)Cl,-0.2,2,4,2,-3,.
O=C1NC(=O)C(CCc2ccncc2)(Cc2ccc(OCc3ccccc3)cc2)C(=O)N1,-0.53,.,7,1,-2,.
Cc1ccc(N2C(=O)NC(=O)/C(=C\C=C\c3ccco3)C2=O)cc1C,-5.6*,3,-51,-3,33,+
CC1=NOC2(C)Nc3ncnn3C(c3ccccc3)C12 (stereo unspecified),0.54,1,0,-4,-3,.
Cc1cc([N+](=O)[O-])c2ccccc2[n+]1[O-],-4.5*,.,.,22,-14,+
O=C1NC(=O)N(Cc2ccccc2)C(=O)/C1=C\C=C\c1ccco1,-4.4*,2,-51,2,2,+
CC12CN3CCN(C1)CC(C)(C3)C2=NN,-0.38,.,16,0,-6,.
Cn1cccc1/C=C1\C(=O)NC(=O)N(Cc2ccco2)C1=O,-0.23,2,-4,-1,11,.
CN1CCN(c2ccc(NC(=O)Oc3ccccc3)cc2)CC1,-0.77,2,7,-16,1,.
Cc1ccc(N2C(=O)NC(=O)/C(=C\C=C\c3ccco3)C2=O)cc1,-5.1*,.,.,3,6,+
C=CCN1C(=O)/C(=C/c2cc(C)n(-c3cccnc3)c2C)C(=O)NC1=S,-6.5*,4,-11,.,26,i
SMILES,Dynein cargo inh,MT stabilizer,Rad51 HR inh,bCat nuc transl,TbHK1 inh,Dynein inh conf
CN1CCN(c2ccc([N+](=O)[O-])c3no[n+]([O-])c23)CC1,-4.7*,.,-110,10,-16,i
O=C(c1ccc2c(c1)ncn2C1CCCCC1)N1CCC2(CC1)OCCO2,0.29,27*,-8,3,-3,.
CN(C)c1ccc(/C=C/C=C2/C(=O)NC(=O)N(c3ccccc3)C2=O)cc1,-0.27,6,-19,13,3,.
O=C(COc1ccc2ccccc2c1)N1CCN(Cc2c[nH]c3ccccc23)CC1,0.25,3,-4,8,-6,.
CN(C)C(=O)O/N=C(\N)COc1ccc(C(C)(C)C)cc1,-0.34,.,-8,3,9,.
CN1CCN(c2ccc(S(C)(=O)=O)cc2[N+](=O)[O-])CC1,0.27,1,8,0,33,.
